We go through 18 molecules from ChEMBL document CHEMBL1157427, “In vitro and in vivo anti-tumoral activities of imidazo[1,2-a]quinoxaline, imidazo[1,5-a]quinoxaline, and pyrazolo[1,5-a]quinoxaline derivatives” (Bioorg Med Chem, 2008).

Activity calls are given as the source filed them. The calls are words filed in the database; no cut-off is given here. A value given as a limit tells only on which side of the number the result lay.

One data set deals with A-375. Briefly: Cytotoxicity against human A375 cells after 96 hrs by MTT assay. It is filed as functional, cell-based. Conditions: A-375, 96 h. In short, it runs like this:
(§1)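 Cells were seeded at 5000/well in DMEM (M4Be) or RPMI-1640 (others) and attached overnight. They were then exposed for 96 h at 37 °C, 5% CO2 to 10^-4 to 10^-10 […] in 1% DMSO/medium. MTT was added for 4 h, formazan dissolved in isopropanol/1 M HCl, and OD read at 570 nm. Survival was taken as % of vehicle control and IC50 as 50% growth inhibition. ≥3 experiments in triplicate; mean ± SD.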
(In general: Tetrazolium assays rely on reduction of a dye to a coloured formazan, in cell work by metabolically active cells.)

In a further data set the test system is Raji. Briefly: Cytotoxicity against human Raji cells after 96 hrs by MTT assay. It is filed as functional, cell-based. In short, it runs like this:
as §1

The subject of another data set is LS174T. The data set can be described thus: Cytotoxicity against human LS174T cells after 96 hrs by MTT assay. The format is functional, cell-based. In short, it runs like this: as §1
Data set [1] in a line: Cytotoxicity against human M4Be cells after 96 hrs by MTT assay. The format is functional, cell-based. In short, it runs like this:
as §1

Data set [2] can be described thus: Cytotoxicity against human RPMI7591 cells after 96 hrs by MTT assay. The format is functional, cell-based.
Data set [3] in a line: Toxicity in ip dosed Swiss mouse. The format is organism-based. The conditions noted are these: in vivo. A digest of the protocol:
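Single intraperitoneal doses of 30 to 300 mg/kg given to healthy Swiss mice. Compound dissolved in intralipid/DMSO (50:50, v/v) because of poor water solubility. Read-out is the 50% lethal dose (LD50).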

The subject of a further data set is M4Be. Briefly: Antitumor activity against human M4Be cells xenografted Swiss nude mouse assessed as reduction in tumor volume at 20 mg/kg, ip administered twice a week for 3 weeks measured from day 18 to day 55. It is filed as functional, organism-based. Details: dose 20 mg/kg. In short, it runs like this:
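Female Swiss nude mice (7 weeks old) were given 3×10^6 M4Be cells s.c. in the flank. At ~0.7 cm3 they were randomized, 6 per group, and received 20 mg/kg twice weekly (Mon/Thu) for 3 weeks in intralipid/DMSO (50:50), with the cycle repeated after 15 days. Controls received vehicle. Calipers twice weekly, V = 0.5ab². Repeated-measures ANOVA with contrast test, significance 0.02. Mean ± SEM.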
On the technique in general: A xenograft is tissue or cells of one species grown in another, often human tumour cells in immunodeficient mice.

The next data set concerns MCF7. Briefly: Cytotoxicity against human MCF7 cells after 96 hrs by MTT assay. It is filed as functional, cell-based. The conditions noted are these: MCF7, 96 h. In short, it runs like this: as §1

Broadly, the IC50 is the point on the concentration scale where inhibition reaches its midpoint. High values mean weaker potency in that assay, low ones greater potency in that assay. The term LD50 denotes the dose at which mortality reaches 50%.

On to `CN(C)c1nc2ccccc2n2cncc12`, for which the IC50 with A-375 came out at 121 µM. The same measure, in the same setting: the same measure for `CNc1nc2ccccc2n2c(-c3ccccc3)ncc12`: above 400 µM.

Molecule `CC(C)Cc1cnc2c(N(C)C)nc3ccccc3n12` came in with an IC50 with A-375 of 66.3 µM. This lies in the double-digit micromolar range. Same read-out and setting: next, `Clc1nc2ccccc2n2c(CCc3ccccc3)cnc12`: 24 µM; `CN(C)c1nc2ccccc2n2c(CCc3ccccc3)cnc12`: 80.1 µM. Still for that read-out and setting: next, `CNc1nc2ccccc2n2c(CC(C)C)cnc12`: 31.6 µM. Still for that read-out and setting: the same measure for `Cc1cccc(Cl)c1Nc1nc2ccccc2n2c(CCc3ccccc3)cnc12`: 329 µM; for `CNc1nc2ccccc2n2nc(CC(C)C)cc12`: 78.6 µM.

As to `CN(Cc1cnc2nc(N)nc(N)c2n1)c1ccc(C(=O)N[C@@H](CCC(=O)O)C(=O)O)cc1` [METHOTREXATE], in the data set on Raji, the IC50 was 0.04 µM. Turning to `Nc1nc2ccccc2n2c(CCc3ccccc3)cnc12`, in the data set with A-375, inhibition was half-maximal at 2.35 µM (IC50). The same measure, in the same setting: the same measure for `CNc1nc2ccccc2n2cncc12`: 85.3 µM; for `Cc1cccc(Cl)c1Nc1nc2ccccc2n2c(CC(C)C)cnc12`: above 400 µM. In turn, `CCc1c2c(nc3ccc(OC(=O)N4CCC(N5CCCCC5)CC4)cc13)-c1cc3c(c(=O)n1C2)COC(=O)[C@]3(O)CC` [IRINOTECAN] returned an IC50 in the data set with LS174T of 1.16 µM. In other words, the single-digit micromolar range.

As for `CC(C)Cn1cnc2c(N)nc3ccccc3c21` [IMIQUIMOD], the IC50 in data set [1] is 33.5 µM; in data set [2], 53.7 µM; in the data set with LS174T it was 34.4 µM. In turn, `CNc1nc2ccccc2n2c(C)ncc12` had an IC50 in the data set on A-375 of 100 µM.

On to `CC(C)Cc1cc2c(N(C)C)nc3ccccc3n2n1`, for which, in the data set with A-375, the IC50 was found to be 101 µM. The same measure, in the same setting: next, `COc1nc2ccccc2n2c(CCc3ccccc3)cnc12`: 47.8 µM. `CNc1nc2ccccc2n2c(CCc3ccccc3)cnc12`: in data set [3], the median lethal dose (LD50) is above 300 mg/kg. The IC50 amounted to 2.58 µM in data set [1]; 1.08 µM with MCF7; 6.23 µM in the data set on Raji; 4.23 µM in data set [2]; 4.12 µM in the data set on LS174T. For the same molecule, the outcome in the data set with M4Be was Active.
